The source made the active and inactive calls. The rule behind the calls is not given here.
How the values were obtained:
Type in all cases: cell-based
Toll-like receptor 8 = target: T1, Toll-like receptor 8 (Homo sapiens, UniProt Q9NR97); assay: Agonist activity at human TLR8 expressed in HEK293 cells assessed as induction of NF-kappaB activity by secreted alkaline phosphatase reporter gene assay
T1 sequence (Q9NR97 whole entry): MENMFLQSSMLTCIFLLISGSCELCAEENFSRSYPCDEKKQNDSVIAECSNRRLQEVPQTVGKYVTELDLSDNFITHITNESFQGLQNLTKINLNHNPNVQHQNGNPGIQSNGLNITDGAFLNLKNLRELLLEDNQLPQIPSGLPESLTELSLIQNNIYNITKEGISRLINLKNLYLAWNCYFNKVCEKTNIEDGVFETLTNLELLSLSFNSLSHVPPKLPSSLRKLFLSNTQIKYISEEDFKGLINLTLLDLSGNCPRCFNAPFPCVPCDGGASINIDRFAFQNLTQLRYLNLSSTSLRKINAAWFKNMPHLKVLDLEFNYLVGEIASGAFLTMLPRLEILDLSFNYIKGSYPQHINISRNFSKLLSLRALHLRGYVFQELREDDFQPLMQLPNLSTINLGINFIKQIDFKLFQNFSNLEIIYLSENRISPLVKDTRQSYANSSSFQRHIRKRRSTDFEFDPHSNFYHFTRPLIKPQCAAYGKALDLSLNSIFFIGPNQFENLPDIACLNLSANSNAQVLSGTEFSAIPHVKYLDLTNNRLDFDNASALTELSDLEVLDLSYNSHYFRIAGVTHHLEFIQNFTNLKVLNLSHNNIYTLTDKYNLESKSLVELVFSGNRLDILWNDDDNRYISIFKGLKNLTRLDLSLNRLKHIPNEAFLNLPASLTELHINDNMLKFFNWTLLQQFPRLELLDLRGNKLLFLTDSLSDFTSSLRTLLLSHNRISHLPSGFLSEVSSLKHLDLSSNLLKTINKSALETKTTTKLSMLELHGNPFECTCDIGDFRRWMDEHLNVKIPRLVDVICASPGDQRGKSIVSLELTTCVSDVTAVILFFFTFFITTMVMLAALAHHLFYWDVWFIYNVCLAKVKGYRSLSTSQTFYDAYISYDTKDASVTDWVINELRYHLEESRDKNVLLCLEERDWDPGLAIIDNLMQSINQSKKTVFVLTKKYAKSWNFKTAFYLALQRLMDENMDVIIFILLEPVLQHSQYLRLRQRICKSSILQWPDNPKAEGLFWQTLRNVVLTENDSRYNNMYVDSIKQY
In short: (§1)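 HEK293 reporter lines stably co-transfected with the respective human TLR and an NF-κB/AP-1-driven secreted alkaline phosphatase gene, kept in selection medium. About 10^5 cells/ml were incubated with graded concentrations of stimuli. Supernatant sAP was read spectrophotometrically at 620 nm using a chromogenic substrate in detection medium. EC50 was taken as the arithmetic mean of quadruplicate samples.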

[1] = target: T2, Toll-like receptor 8 (Homo sapiens) (UniProt Q9NR97); assay: Agonist activity at human TLR8 expressed in HEK293 cells assessed as induction of NF-kappaB activity at 100 uM by secreted alkaline phosphatase reporter gene assay
T2 sequence (whole entry): T1 sequence (Q9NR97 whole entry)
In short: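 TLR8 reporter HEK293 cells carrying an NF-κB/AP-1-inducible secreted alkaline phosphatase were exposed to stimuli, with 100 µM as the top concentration tested. sAP released into the supernatant was read at 620 nm with a chromogenic substrate. Samples were run in quadruplicate.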

[2] = target: Toll-like receptor 5 (Homo sapiens) (UniProt O60602); assay: Agonist activity at human TLR5 expressed in HEK293 cells assessed as induction of NF-kappaB activity by secreted alkaline phosphatase reporter gene assay; in short: as §1
Sequence of Toll-like receptor 5 (Homo sapiens) (O60602 whole entry): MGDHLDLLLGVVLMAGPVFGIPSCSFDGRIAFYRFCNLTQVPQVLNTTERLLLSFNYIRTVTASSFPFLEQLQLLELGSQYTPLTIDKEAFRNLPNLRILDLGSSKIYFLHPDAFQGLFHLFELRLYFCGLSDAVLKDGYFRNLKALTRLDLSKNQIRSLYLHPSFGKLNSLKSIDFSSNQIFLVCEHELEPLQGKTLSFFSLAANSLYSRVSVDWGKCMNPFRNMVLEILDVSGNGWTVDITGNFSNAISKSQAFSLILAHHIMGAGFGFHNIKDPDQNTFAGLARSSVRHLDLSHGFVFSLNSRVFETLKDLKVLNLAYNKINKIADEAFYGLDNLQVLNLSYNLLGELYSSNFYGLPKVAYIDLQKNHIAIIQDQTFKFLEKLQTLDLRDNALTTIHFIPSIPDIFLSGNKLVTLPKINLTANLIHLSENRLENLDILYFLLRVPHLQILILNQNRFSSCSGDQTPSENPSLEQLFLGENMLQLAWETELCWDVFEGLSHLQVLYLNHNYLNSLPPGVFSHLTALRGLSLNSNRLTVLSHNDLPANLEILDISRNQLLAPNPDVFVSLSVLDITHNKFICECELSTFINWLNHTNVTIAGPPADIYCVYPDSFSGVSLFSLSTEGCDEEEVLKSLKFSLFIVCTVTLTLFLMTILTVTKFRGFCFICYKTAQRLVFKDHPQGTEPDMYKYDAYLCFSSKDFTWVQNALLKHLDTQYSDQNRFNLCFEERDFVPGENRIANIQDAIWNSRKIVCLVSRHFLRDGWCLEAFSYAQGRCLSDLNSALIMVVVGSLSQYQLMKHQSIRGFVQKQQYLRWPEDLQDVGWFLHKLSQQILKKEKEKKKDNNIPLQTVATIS

[3] = target: Toll-like receptor 3 (Homo sapiens) (UniProt O15455); assay: Agonist activity at human TLR3 expressed in HEK293 cells assessed as induction of NF-kappaB activity by secreted alkaline phosphatase reporter gene assay; in short: as §1
Sequence of Toll-like receptor 3 (Homo sapiens) (O15455 whole entry): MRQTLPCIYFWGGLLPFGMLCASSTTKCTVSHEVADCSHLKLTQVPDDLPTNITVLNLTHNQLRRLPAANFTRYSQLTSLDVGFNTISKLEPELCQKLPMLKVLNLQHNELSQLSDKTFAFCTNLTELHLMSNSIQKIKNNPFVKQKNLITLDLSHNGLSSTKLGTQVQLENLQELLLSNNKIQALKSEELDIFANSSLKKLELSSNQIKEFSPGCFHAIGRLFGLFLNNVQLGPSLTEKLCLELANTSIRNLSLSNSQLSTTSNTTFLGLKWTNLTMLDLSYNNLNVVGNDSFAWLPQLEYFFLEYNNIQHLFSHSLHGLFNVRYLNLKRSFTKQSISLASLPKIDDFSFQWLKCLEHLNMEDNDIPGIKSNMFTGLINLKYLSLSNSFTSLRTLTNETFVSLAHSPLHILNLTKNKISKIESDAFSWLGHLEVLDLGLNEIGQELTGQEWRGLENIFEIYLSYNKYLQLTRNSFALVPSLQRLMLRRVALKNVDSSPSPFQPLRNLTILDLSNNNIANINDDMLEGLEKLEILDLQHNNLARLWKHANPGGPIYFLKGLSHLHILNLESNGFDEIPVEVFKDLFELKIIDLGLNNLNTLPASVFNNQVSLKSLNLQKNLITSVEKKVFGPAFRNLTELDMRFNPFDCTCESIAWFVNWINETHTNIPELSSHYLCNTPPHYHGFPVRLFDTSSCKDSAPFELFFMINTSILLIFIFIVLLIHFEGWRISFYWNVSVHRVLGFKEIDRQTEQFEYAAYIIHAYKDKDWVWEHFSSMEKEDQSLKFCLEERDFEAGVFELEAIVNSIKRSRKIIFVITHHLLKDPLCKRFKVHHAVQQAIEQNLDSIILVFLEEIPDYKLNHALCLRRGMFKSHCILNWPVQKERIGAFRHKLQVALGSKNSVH

[4] = target: Toll-like receptor 2 (Homo sapiens) (UniProt O60603); assay: Agonist activity at human TLR2 expressed in HEK293 cells assessed as induction of NF-kappaB activity by secreted alkaline phosphatase reporter gene assay; in short: as §1
Sequence of Toll-like receptor 2 (Homo sapiens) (O60603 whole entry): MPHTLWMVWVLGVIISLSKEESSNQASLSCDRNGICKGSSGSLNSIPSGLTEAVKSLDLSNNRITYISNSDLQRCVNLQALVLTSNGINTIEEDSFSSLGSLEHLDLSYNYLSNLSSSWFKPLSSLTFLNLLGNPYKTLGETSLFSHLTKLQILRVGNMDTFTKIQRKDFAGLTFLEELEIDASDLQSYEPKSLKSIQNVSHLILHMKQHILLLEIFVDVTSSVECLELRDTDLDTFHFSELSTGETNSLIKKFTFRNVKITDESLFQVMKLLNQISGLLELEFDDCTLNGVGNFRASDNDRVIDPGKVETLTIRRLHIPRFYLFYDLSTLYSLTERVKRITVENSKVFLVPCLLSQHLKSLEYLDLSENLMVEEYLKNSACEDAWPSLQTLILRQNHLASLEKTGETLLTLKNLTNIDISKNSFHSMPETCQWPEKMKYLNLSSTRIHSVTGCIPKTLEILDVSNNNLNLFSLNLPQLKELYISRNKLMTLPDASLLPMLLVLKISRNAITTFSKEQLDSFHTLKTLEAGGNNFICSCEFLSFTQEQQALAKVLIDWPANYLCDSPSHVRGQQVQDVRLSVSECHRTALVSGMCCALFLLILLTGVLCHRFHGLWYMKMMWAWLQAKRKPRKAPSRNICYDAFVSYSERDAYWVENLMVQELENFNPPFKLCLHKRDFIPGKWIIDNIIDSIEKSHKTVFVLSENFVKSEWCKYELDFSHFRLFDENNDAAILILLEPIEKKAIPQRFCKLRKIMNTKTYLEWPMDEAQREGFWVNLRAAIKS

[5] = target: T3, Toll-like receptor 9 (Homo sapiens) (UniProt Q9NR96); assay: Agonist activity at human TLR9 expressed in HEK293 cells assessed as induction of NF-kappaB activity by secreted alkaline phosphatase reporter gene assay; in short: as §1
T3 sequence (whole entry): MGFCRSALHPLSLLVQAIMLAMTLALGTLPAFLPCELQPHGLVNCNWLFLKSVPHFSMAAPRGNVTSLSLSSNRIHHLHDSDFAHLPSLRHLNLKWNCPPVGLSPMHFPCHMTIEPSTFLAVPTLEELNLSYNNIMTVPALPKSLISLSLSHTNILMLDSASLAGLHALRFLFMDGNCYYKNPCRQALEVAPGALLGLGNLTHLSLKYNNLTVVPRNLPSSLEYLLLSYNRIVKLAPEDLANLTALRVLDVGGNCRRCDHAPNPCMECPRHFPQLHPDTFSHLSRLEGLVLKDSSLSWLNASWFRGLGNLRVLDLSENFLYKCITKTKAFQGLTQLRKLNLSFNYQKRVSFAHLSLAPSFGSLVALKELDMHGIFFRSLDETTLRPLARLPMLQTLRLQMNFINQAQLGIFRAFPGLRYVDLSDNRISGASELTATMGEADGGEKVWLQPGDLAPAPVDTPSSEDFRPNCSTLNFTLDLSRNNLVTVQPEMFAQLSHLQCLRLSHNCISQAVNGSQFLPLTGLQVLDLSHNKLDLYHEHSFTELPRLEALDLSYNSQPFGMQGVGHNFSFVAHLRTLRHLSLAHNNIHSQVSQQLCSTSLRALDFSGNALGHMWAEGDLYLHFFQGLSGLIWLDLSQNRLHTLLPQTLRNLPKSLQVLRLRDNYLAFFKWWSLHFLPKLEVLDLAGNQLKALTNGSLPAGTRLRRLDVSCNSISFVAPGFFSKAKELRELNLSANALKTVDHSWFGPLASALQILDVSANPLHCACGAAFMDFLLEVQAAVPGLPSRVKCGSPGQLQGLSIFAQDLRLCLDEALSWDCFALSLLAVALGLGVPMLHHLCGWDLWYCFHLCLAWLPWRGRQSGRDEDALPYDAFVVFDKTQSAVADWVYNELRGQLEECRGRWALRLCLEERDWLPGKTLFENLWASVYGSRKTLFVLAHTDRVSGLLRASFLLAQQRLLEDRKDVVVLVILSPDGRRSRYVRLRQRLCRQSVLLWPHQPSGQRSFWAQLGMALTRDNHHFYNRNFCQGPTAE

[6] = target: T4, Toll-like receptor 7 (Homo sapiens) (UniProt Q9NYK1); assay: Agonist activity at human TLR7 expressed in HEK293 cells assessed as induction of NF-kappaB activity by secreted alkaline phosphatase reporter gene assay; in short: as §1
T4 sequence (whole entry): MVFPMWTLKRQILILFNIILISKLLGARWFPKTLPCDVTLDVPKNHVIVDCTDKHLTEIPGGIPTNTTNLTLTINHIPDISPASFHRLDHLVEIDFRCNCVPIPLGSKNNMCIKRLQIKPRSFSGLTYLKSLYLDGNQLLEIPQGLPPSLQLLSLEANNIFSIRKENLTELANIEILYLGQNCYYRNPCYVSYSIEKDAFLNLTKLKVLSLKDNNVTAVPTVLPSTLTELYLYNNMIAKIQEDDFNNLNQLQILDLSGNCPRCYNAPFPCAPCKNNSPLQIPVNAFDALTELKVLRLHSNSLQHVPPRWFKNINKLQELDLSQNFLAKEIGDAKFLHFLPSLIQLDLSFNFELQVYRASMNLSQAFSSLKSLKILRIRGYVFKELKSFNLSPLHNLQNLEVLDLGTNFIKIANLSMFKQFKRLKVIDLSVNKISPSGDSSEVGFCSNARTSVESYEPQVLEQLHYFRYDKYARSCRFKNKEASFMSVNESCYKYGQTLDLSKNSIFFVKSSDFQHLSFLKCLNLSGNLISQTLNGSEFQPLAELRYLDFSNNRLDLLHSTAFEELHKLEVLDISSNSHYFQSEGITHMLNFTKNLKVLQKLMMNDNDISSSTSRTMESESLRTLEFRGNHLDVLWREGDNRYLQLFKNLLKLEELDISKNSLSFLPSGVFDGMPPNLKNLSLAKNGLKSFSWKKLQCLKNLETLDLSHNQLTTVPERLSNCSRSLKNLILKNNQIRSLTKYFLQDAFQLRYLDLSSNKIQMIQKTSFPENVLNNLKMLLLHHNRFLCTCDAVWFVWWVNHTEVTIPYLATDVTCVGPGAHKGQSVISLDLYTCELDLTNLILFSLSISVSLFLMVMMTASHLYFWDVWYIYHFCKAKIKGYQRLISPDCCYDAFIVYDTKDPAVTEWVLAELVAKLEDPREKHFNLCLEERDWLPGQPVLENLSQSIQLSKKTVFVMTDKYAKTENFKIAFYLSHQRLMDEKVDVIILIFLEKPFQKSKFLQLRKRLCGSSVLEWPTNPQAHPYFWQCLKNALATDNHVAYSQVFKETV

[7] = target: Toll-like receptor 4 (Homo sapiens) (UniProt O00206); assay: Agonist activity at human TLR4 expressed in HEK293 cells assessed as induction of NF-kappaB activity by secreted alkaline phosphatase reporter gene assay; in short: as §1
Sequence of Toll-like receptor 4 (Homo sapiens) (O00206 whole entry): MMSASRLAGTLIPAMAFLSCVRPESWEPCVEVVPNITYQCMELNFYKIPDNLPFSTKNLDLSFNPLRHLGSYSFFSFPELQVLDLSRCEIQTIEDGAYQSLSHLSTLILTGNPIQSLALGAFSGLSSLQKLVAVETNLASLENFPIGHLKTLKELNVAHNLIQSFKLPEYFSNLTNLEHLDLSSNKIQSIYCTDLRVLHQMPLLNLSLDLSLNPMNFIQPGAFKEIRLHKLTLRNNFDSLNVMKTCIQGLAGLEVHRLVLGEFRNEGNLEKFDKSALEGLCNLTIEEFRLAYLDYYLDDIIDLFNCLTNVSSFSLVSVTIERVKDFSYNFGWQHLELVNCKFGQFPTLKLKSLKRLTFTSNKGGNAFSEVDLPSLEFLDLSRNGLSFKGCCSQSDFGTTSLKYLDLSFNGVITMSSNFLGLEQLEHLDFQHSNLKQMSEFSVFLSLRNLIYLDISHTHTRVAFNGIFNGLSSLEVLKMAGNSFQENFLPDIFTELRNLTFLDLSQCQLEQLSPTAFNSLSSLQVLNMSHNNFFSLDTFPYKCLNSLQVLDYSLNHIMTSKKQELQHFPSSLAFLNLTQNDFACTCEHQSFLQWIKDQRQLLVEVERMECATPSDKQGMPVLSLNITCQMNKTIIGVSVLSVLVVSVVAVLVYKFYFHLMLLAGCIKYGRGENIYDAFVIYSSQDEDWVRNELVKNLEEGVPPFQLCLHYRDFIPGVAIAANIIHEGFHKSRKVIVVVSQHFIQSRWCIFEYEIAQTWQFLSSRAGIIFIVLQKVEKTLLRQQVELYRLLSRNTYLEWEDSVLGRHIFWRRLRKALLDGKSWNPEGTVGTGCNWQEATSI

Activity [1]	Structure (SMILES)	also measured
inactive	CCCCNc1nc(N)nc(N)c1I	–
inactive	CCCCNc1nc(N)nc(OC)c1I	–
inactive	CCCCNc1nc(N)nc(Cl)c1I	–
inactive	CCCCCCNc1nc(N)nc(C)c1I	–
inactive	CCCNc1nc(N)nc(C)c1I	–
inactive	CCCCNc1cc(Cl)nc(N)n1	–

The next lines start with the molecule.

Structure (SMILES)	Activity [1]	also measured
CCCCNc1nc(N)nc(C)c1Cc1ccccc1	–	EC50 (Toll-like receptor 8): 1.2 µM
CCCCN(Cc1ccccc1)c1nc(N)nc(C)c1I	inactive	–
CCCCNc1nc(N)nc(C)c1CCCCCN	–	EC50 (Toll-like receptor 8): 0.3 µM
CCCCCc1nc(N)nc(C)c1I	inactive	–
CCCCCNc1nc(N)nc(C)c1I	–	EC50 (Toll-like receptor 8): 3.7 µM
CCCCNc1cc(C)nc(N)n1	–	Activity [2]: inactive; Activity [3]: inactive; Activity [4]: inactive; Activity [5]: inactive; Activity [6]: inactive; Activity [7]: inactive
CCCCNc1cc(N)nc(N)n1	inactive	–
CCCCNc1nc(N)nc(-c2ccccc2)c1I	inactive	–
CCCCCc1cc(C)nc(N)n1	inactive	–
CCCCNc1nc(N)nc(C)c1F	–	EC50 (Toll-like receptor 8): 34 µM
CCCCOc1nc(N)nc(C)c1I	inactive	–
CCCCNc1cc(OC)nc(N)n1	inactive	–
CCCCNc1nc(N)nc(C)c1Cl	–	EC50 (Toll-like receptor 8): 20 µM
CCCCSc1nc(N)nc(C)c1I	inactive	–
CCCC#Cc1cc(C)nc(N)n1	inactive	–
CCCCNc1nc(N)ncc1I	inactive	–
CCCCN(C)c1nc(N)nc(C)c1I	inactive	–
CCCCNc1nc(N)nc(-c2ccccc2)c1CCCN	inactive	–
CCCCNc1nc(N)nc(C)c1Br	–	EC50 (Toll-like receptor 8): 8.5 µM
CCCCNc1nc(N)nc(C)c1CCCN	–	Activity [2]: inactive; Activity [3]: inactive; Activity [4]: inactive; Activity [5]: inactive; Activity [6]: inactive; Activity [7]: inactive
